Published values pooled from the literature.
Each line is one published result; the experiments were not run side by side.
Target: Serine/threonine-protein kinase PLK1 (PLK1, Homo sapiens, UniProt P53350)

Structure (SMILES) | read-out | action | technique | cells | tested at | endpoint | value
O=C(NC[C@@H]1[C@H]2CN(C(=O)OCc3cc(C(F)(F)F)cc(C(F)(F)F)c3)C[C@@H]12)c1ccc2[nH]nnc2c1 | cell-free assay |  | competition with immobilised ligand |  | 1 µM | remaining binding | 100%
COc1cc2ncnc(Nc3ccc(Oc4ccccc4)c(C)c3C)c2cc1OC | enzyme activity | inhibitor |  |  | 1 µM | inhibition | -1%
CC(C)(C)C(=O)c1sc(NC2CCCCC2)nc1N | enzyme activity | inhibitor |  |  | 10 µM | remaining activity | 93%
O=C(CSc1nc2nccnc2c(=O)n1CCc1ccccc1)Nc1nccs1 | enzyme activity | inhibitor |  |  | 10 µM | inhibition | 8%
FC(F)(F)Oc1cccc(-c2cnc3ccc(-c4ccncc4)nn23)c1 | enzyme activity | inhibitor | radiometric |  | 1 µM | activity vs control | 93%
O=C1NC(=O)c2cc(Nc3ccc(F)cc3)c(Nc3ccc(F)cc3)cc21 | cell-free assay |  |  |  | 0.5 µM | remaining signal | 99.9%
Cc1ccc(C(=O)NCc2ccsc2)cc1C#Cc1cn(C(C)C)c2ncnc(N)c12 | enzyme activity | inhibitor |  |  | 1 µM | activity vs control | 105%
Oc1cccc(-c2nc(N3CCOCC3)c3oc4ncccc4c3n2)c1 | enzyme activity | inhibitor |  |  | 10 µM | remaining activity | 93%
Cc1cc(-n2nc(Cc3cc(F)cc(C(F)(F)F)c3)nc2C)ccc1C(N)=O | cell-free assay |  | competition with immobilised ligand |  | 1 µM | remaining binding | 100%
N#CCCc1ccc2c(c1)-c1[nH]c3ccc([N+](=O)[O-])cc3c1CC(=O)N2 | cell-free assay |  |  |  | 0.5 µM | remaining signal | 101%
Nc1ncnc2occ(-c3ccc(NC(=O)Nc4cc(C(F)(F)F)ccc4F)cc3)c12 | cell-free assay | inhibitor |  |  | 20 µM | remaining signal | 100%
O=C(Nc1cnn(-c2csc(C(=O)NC3COC3)c2)c1)Nc1ccccc1Cl | enzyme activity | inhibitor |  |  | 5 µM | remaining activity | 97%
Cc1c(NC(=O)c2cc(C(N)=O)nc3cc(F)ccc23)c(C(F)(F)F)nn1Cc1ccc(C(C)(C)C)cc1 | cell-free assay |  | competition with immobilised ligand |  | 1 µM | remaining binding | 99%
CCN(CC)CCNC(=O)c1c(C)[nH]c(/C=C2\C(=O)Nc3ccc(F)cc32)c1C | cell-free assay |  |  |  | 0.5 µM | remaining signal | 96.4%
CC(C)(O)[C@H]1CC[C@H](Nc2ccc3ncc(-c4cccc(C(F)(F)F)c4)n3n2)CC1 | enzyme activity | inhibitor |  |  | 1 µM | remaining activity | 94.4%
FC(F)c1nc2ccccc2n1-c1nc(N2CCOCC2)nc(N2CCOCC2)n1 | enzyme activity | inhibitor |  |  | 10 µM | remaining activity | 75%
CNCc1ccccc1-c1csc([C@@H](C)Nc2nc(C)nc3cc(OC)c(OC)cc23)c1 | cell-free assay |  | competition with immobilised ligand |  | 1 µM | remaining binding | 80%

Structure (SMILES) | read-out | action | technique | cells | tested at | endpoint | value
CN1CC(Oc2cnc(C#N)cc2-c2ccn3nc(NC(=O)C4CC4)cc3c2)C1 | enzyme activity | inhibitor |  |  | 1 µM | inhibition | 6%
Cc1sc(C(=O)NC2COC2)cc1-n1cc(NC(=O)Nc2c(F)cccc2Cl)cn1 | enzyme activity | inhibitor |  |  | 10 µM | remaining activity | 102%
Cc1ccc(C(=O)Nc2ccc(CN3CCN(C)CC3)c(C(F)(F)F)c2)cc1C#Cc1cnc2cccnn12 | enzyme activity | inhibitor |  |  | 23.5 nM | remaining activity | 96%
COc1cc(Nc2cnc(C#N)c(O[C@H](C)CN(C)C)n2)ncc1-c1cnn(C)c1 | enzyme activity | inhibitor | radiometric |  | 1 µM | remaining activity | 88%
COc1cc(Cl)c(C(=O)N[C@@H](CN[C@H]2CC[C@@H](N)CC2)Cc2ccc(C#N)cc2)cc1-c1ccc(CN[C@H](C)c2ccc(C)cc2)o1 | enzyme activity | inhibitor |  |  | 1 µM | remaining activity | 94%
O=c1cc(N2CCOCC2)oc2c(-c3ccccc3)cccc12 | cell-free assay |  |  |  | 0.5 µM | remaining signal | 67.1%
Cc1cnc(NC2CCOCC2)nc1-n1cnc(C(=O)NC(CN)c2cc(F)cc(Cl)c2)c1 (stereo not shown) | enzyme activity | inhibitor | radiometric |  | 1 µM | remaining activity | 103%
CCN1CCN(Cc2ccc(NC(=O)c3ccc(C)c(Oc4ccnc5[nH]ccc45)c3)cc2C(F)(F)F)CC1 | target engagement in cells | inhibitor | chemoproteomics | Huh-7 | 1 µM | inhibition | -16.2%
Cc1[nH]c(/C=C2\C(=O)Nc3ccc(F)cc32)c(C)c1C(=O)N[C@H]1CCN(C(=O)N(C)C)C1 | enzyme activity | inhibitor |  |  | 1 µM | remaining activity | 122%
CN(c1ccnc(CNc2nc(Nc3ccc4c(c3)CC(=O)N4)ncc2C(F)(F)F)n1)S(C)(=O)=O | cell-free assay |  | competition with immobilised ligand |  | 1 µM | remaining binding | 7.6%
CSc1nc(C)c(-c2ccnc(Nc3ccc(N4CCOCC4)cc3)c2)[nH]1 | enzyme activity | inhibitor |  |  | 10 µM | inhibition | 6.3%
O=C(Nc1cccnn1)N1CC(C/C=C/c2cncc(Oc3ccc(C(F)(F)F)cn3)n2)C1 | cell-free assay |  | competition with immobilised ligand |  | 1 µM | remaining binding | 87%
Nc1nc(NC2CCCCC2)sc1C(=O)c1ccccc1 | enzyme activity | inhibitor |  |  | 10 µM | remaining activity | 82%
CC(C)CC(=O)N1CCc2nc(-c3ccc(Br)cc3)nc(N(C)Cc3ccccc3)c2C1 | cell-free assay |  | competition with immobilised ligand |  | 0.1 µM | remaining binding | 100%
CN(C)C1CCN(CC#Cc2nn(C3CCCC3)c3nc(NCc4ccccc4)ncc23)C1 (stereo not shown) | enzyme activity | inhibitor | FRET |  | 1 µM | inhibition | -5%
CC(=O)C1=C(C)N(c2cccc(C(F)(F)F)c2)C(=O)N[C@@H]1c1ccc(C#N)nc1 | cell-free assay |  | competition with immobilised ligand |  | 1 µM | remaining binding | 100%
C=CC(=O)Nc1cc(Nc2nccc(Nc3cc(Cl)c(F)cc3C(C)(C)O)n2)c(OC)cc1N1CC[C@@H](N(C)C)C1 | enzyme activity | inhibitor |  |  | 1 µM | inhibition | 11%
